From PubChem BioAssay
TRPML3 agonist = agonists of human TRPML3 channel. HEK293 TRPML3-YFP, Fluo-8 calcium fluorescence; 100% = the carbachol control signal. activation, % at 3 µM. 0.29% of 220,000 active. AID 1448;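 active = activation above its plate's cutoff, the mean activation of the plate's test wells plus 3 SD, cut at about 12% in these data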;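 note: 0% = DMSO only wells and 100% = carbachol wells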
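Material: TRPML3-YFP stable HEK293 cells | Dosing: One concentration, 3 µM nominal, 0.3% DMSO | Timing: 125 s total fluorescence read per well | Technique: Fluo-8 calcium dye fluorescence, ex 470-495, em 515-575 nm | Measure: Percent activation from peak-to-basal fluorescence ratio, scaled between DMSO and carbachol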
TRPN1 ag = agonists of zebrafish TRPN1 channel; HEK293 zebrafish TRPN1-YFP, Fluo-8 calcium fluorescence; 100% = response to 87 µM carbachol; activation, % at 3 µM; 0.18% of 220,000 active; AID 1424;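 active = activation above its plate's cutoff, the mean activation of test wells on that plate plus 3 SD, cut at about 19% in these data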;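 note: 0% = DMSO alone and 100% = 87 µM carbachol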
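Material: zebrafish TRPN1-YFP in HEK293 cells; Doses: single test compound dose, 3 µM nominal, 0.3% DMSO; Timing: dye loading 1 h at 37 °C, then 30 min room temperature; Technique: intracellular calcium fluorescence with Fluo-8; Benchmarks: high carbachol 87 µM, low DMSO alone.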
CHO parental Ca = signal in parental CHO cells, OX1R antagonist counter-screen; parental CHO-K1, ATP-induced calcium, Fluo-8 fluorescence; inhibition, % at 5.6 µM; 0.63% of 330,000 active; AID 463079;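 active = inhibition above that plate's mean sample inhibition plus 3 SD, cut at about 26% in these data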;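 note: 0% = ATP-challenged DMSO wells and 100% = DMSO wells without ATP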
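Test system: untransfected parental CHO cell line. Compound: one dose, 5.6 µM nominal. Detection: intracellular calcium via Fluo-8 no-wash fluorescent dye. Measure: % inhibition. Benchmarks: ATP-challenged DMSO wells low, unchallenged DMSO wells high.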
OX1R antag-1 = antagonists of human orexin 1 receptor | O43613 | CHO/OX1R cells, Fluo-8 calcium fluorescence, orexin A | inhibition, % at 5 µM | 0.43% of 330,000 active | AID 434989;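 active = inhibition above its plate's threshold, mean inhibition of all tested compounds on the plate plus 3 SD, cut at about 37% in these data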;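 note: 0% = orexin A challenge wells and 100% = SB-334867-A antagonist wells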
Target sequence (O43613 whole entry, looked up): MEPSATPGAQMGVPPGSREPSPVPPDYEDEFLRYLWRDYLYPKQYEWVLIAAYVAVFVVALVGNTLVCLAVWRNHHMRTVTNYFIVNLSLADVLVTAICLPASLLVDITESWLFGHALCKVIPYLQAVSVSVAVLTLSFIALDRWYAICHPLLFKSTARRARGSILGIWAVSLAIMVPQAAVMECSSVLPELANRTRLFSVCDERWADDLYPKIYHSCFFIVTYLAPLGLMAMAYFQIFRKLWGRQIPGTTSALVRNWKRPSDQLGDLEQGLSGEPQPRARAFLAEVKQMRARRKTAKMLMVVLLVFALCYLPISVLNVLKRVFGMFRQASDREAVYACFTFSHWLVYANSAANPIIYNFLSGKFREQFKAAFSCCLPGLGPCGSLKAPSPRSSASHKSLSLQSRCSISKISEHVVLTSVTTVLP
OX1R antag-2 = blocks the human orexin 1 receptor; O43613; OX1R-expressing cells, FRET antagonist read-out; inhibition, % at 6.6 µM; 1.8% of 330,000 active; AID 485270; in the data active = inhibition mostly above about 38%, no sharp cut-off; inactive = mostly below about 40%;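 note: 0% = agonist challenge alone and 100% = reference antagonist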
OX1R HTRF confirm = OX1R (human) antagonism, HTRF confirmed. shares compounds with OX1R antag-2. inhibition, % at 6.6 µM. 49% of 1,800 active. OX1R-expressing cells, HTRF antagonist assay; in the data active = inhibition above about 55%;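 note: CHO cells expressing OX1R stimulated with orexin A at about EC80; 0% = agonist challenge alone and 100% = reference antagonist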
CHO-K1 HTRF = counter-screen: parental CHO-K1 HTRF response | inhibition, % at 6.6 µM | 48% of 1,800 active | shares compounds with OX1R antag-2 | AID 493232 | parental CHO-K1 cells, HTRF counterscreen; in the data active = inhibition above about 17%;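 note: 0% = agonist challenge with vehicle and 100% = vehicle alone without agonist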
Active calls of the source: *; . = not tested or not shown; + = active, no number. An excerpt weighted towards active compounds, which were near 2.5% of everything screened.

SMILES	TRPML3 agonist	TRPN1 ag	CHO parental Ca	OX1R antag-1	OX1R antag-2	OX1R HTRF confirm	CHO-K1 HTRF
O=C1SCCC1NS(=O)(=O)c1ccc([N+](=O)[O-])cc1 (stereo not given)	.	.	-11	-7	96*	28	24*
CCOC(=O)Cn1nc(C)c(NC(=O)c2ccc(Br)o2)c1C	.	.	-10	-17	12	.	.
Cc1ccc2c(ccn3cc4c(c(=O)n(C)c(=O)n4C)c23)c1	0	-1	-17	-2	86*	88*	6
O=C(Oc1ccc(Br)cc1C(=S)N1CCCCC1)c1cc([N+](=O)[O-])cc([N+](=O)[O-])c1	-1	-1	-6	-19	130*	73*	70*
Cc1ccc(S(=O)(=O)N2CCN(C(=O)Cn3nc(C(=O)O)c4ccccc4c3=O)CC2)cc1	1	0	-6	-2	8	.	.
O=C1CCCC(O)=C1N=Nc1ccc2c(c1)OCO2	0	1	-8	-5	81*	50	58*
c1ccc2c(c1)oc1c(N3CCOCC3)ncnc12	0	1	-3	-5	28	.	.
COc1ccc(C(C(=O)NC2CCCC2)N(CCCO)C(=O)c2snc(C(N)=O)c2N)cc1 (stereo not given)	.	.	-18	-21	121*	20	-3
COc1ccc(C(=O)c2ccc(Cl)cc2)c2ccccc12	1	-1	-22	-25	3	.	.
CCCCNc1ccc2nsnc2c1[N+](=O)[O-]	0	0	1	-10	120*	59*	90*
CCCn1c(SCC(=O)Nc2nnc(-c3ccccc3)s2)nnc1-c1ccccn1	0	1	-37	10	78*	65*	11
CN(C(=O)COC(=O)c1ccc([N+](=O)[O-])cc1)c1ccccc1	0	1	-11	-25	26	.	.
O=C(NNC(=O)c1c(O)c2ccccc2[nH]c1=O)c1ccccc1Br	.	.	-1	-14	7	.	.
CC(C)(C)c1ccc(C(=O)Nc2cccnc2)cc1	.	.	10	5	9	.	.
O=C1c2ccccc2C(=O)N1CCN1CCOCC1	0	1	-4	5	10	.	.
O=C(NCCC(=O)N(CCc1ccccc1)Cc1ccccc1)c1ccc(Br)cc1	.	.	-23	-44	27	.	.
COc1ccc2cc(C(N)=O)/c(=N/NC(=O)c3ccco3)oc2c1	0	4	-3	-7	79*	54	11
Cc1ccccc1NC(=O)c1c2c(nc3ccccc13)CCC2	1	0	-30	-40	23	.	.
O=[N+]([O-])c1cccc(OCc2cn3cccnc3n2)c1	0	2	-7	-13	130*	30	27*
Cc1ccc(C(=O)N[C@H](C(=O)OCc2cc(=O)n3c(n2)sc2ccccc23)C(C)C)cc1	2	1	-40	-17	21	.	.
Cc1cc(CN2CCN(CC(=O)Nc3cc(C(F)(F)F)ccc3-n3cncn3)CC2)no1	.	.	-20	-27	6	.	.
CCCN(CC(=O)Nc1ccc(Cl)cc1Cl)C(=O)/C=C/c1cc(OC)ccc1OC	-1	4	-27	-24	18	.	.
CNC(=O)c1c(NC(=O)c2ccco2)sc2c1CCC2	.	.	7	-14	78*	45	1
O=C(Nc1ccccc1)C1CCCCN1S(=O)(=O)c1ccccc1 (stereo not given)	0	0	-8	11	80*	60*	2
CC(C)(CO)N=C1NS(=O)(=O)c2cc([N+](=O)[O-])ccc21	1	0	-2	-10	99*	56*	63*
SMILES	TRPML3 agonist	TRPN1 ag	CHO parental Ca	OX1R antag-1	OX1R antag-2	OX1R HTRF confirm	CHO-K1 HTRF
O=C(Oc1ccc(Br)cc1C(=S)N1CCCC1)c1ccccc1Cl	0	-2	-3	-2	15	.	.
CCOc1ccccc1NC(=S)NNS(=O)(=O)c1c(C)cc(C)cc1C	1	-2	-3	-13	97*	26	4
CC(C)c1c(C(=O)N/N=C/c2ccc3c(c2)OCO3)nnn1-c1nonc1N	.	.	-10	-18	5	.	.
COc1ccc(NC(=O)CN(Cc2ccccc2)Cc2ccccc2)cc1S(N)(=O)=O	0	0	-11	-10	13	.	.
COc1ccccc1N1CCN(C(=O)c2ccc3c(c2)CCN3S(C)(=O)=O)CC1	.	.	-6	-15	13	.	.
Cc1ccc2nc3c(cc(C(=O)NCC4CCCO4)c(=N)n3CCCOC(C)C)c(=O)n2c1 (stereo not given)	1	0	-7	-15	82*	51	85*
O=C(Nc1ccc2nc(-c3ccccc3)oc2c1)c1ccco1	1	2	-2	12	94*	85*	12
CC1=C(C(=O)OC2CCCCC2)C(c2ccc(C)o2)C2=C(CCCC2=O)N1 (stereo not given)	-2	-2	-15	-32	99*	87*	-1
Cc1nn(-c2ccc(Cl)cc2)c(Cl)c1/C=C(\C#N)C(N)=O	0	-2	-1	-10	10	.	.
Cc1ccc(-c2ccc(=O)n(Cc3ccc(F)cc3)n2)cc1	.	.	3	-13	1	.	.
CCn1c(/C=C/c2cc[n+](C)cc2)nc2ccccc21	.	.	-3	11	78*	48	59*
Cc1nn(-c2ccccc2)nc1C(=O)NN	0	-2	-7	-16	12	.	.
O=C1c2ccccc2S(=O)(=O)c2cc(C(=O)N3CCCC3)ccc21	.	.	-15	-22	104*	44	69*
CC[n+]1ccc(/C=C2\Sc3ccccc3N2CCCS(=O)(=O)[O-])c2ccccc21	0	0	8	11	97*	44	15
COc1ccc(-n2nc([N+](=O)[O-])c(=NC3CCN(Cc4ccccc4)CC3)n2O)cc1	1	-2	-20	-37	79*	61*	55*
O=C(Nc1ccc(OCC(F)(F)C(F)F)c(C(F)(F)F)c1)c1ccccc1	3	10	5	-7	20	.	.
COc1ccc(NC(=O)Cn2c(=O)oc3cc(S(=O)(=O)N4CCCC4)ccc32)cc1	.	.	9	0	2	.	.
c1ccc(-c2cnn3nnnc3n2)cc1	0	0	-8	-2	+	71*	115*
Cc1ccc(C)c(N(CC(=O)NC(C)(C)C)C(=O)CNC(=O)c2cccs2)c1	1	1	-15	-26	115*	14	3
CCN(CC)c1ccc(/C=N/NC(=O)c2ccoc2C)c(O)c1	0	0	-22	4	85*	91*	14
CN(C)/C=C1/Oc2c(ccc3ccccc23)C1=O	0	-1	2	-3	88*	85*	-6
O=C(CN1CCN(c2ccc(O)cc2)CC1)Nc1cc([N+](=O)[O-])ccc1Cl	1	0	-7	8	79*	32	47*
